Test results taken from publication PMC4944842 (Molecular cancer therapeutics, 2010).

How the values were obtained:
[1] = target: PKA (Homo sapiens, UniProt P17612); test: Kinase enzyme assay; assay type: biochemical; conditions: read-out: activity remaining
[2] = target: p70S6K (Homo sapiens, UniProt P23443); test: Kinase enzyme assay; assay type: biochemical; conditions: read-out: activity remaining
Method in brief: (§1)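 Millipore profiling covered 50 human kinases. Test compound was tested at 10 µmol/L, with ATP at the Km of each enzyme. Readout was % kinase activity remaining.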

[3] = target: CHK2 (Homo sapiens, UniProt O96017); test: Kinase profiling at 10 µmol/L; assay type: biochemical; conditions: read-out: activity remaining
Method in brief: as §1

[4] = target: Rock-II (Homo sapiens, UniProt O75116); test: Kinase profiling at 10 µmol/L; assay type: biochemical; conditions: read-out: activity remaining
Method in brief: as §1

[5] = system: panel of kinases representative of the human protein kinome; test: Kinase profiling at 10 µmol/L against panel of kinases; assay type: biochemical; conditions: ATP at Km
Method in brief: as §1

[6] = system: U87MG human glioblastoma cells; test: 96-hour SRB antiproliferative assay; assay type: cell-based; conditions: U-87 MG, read-out: GI50 for growth inhibition (mean±SD)
Method in brief: (§2)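 Cells attached for 36 h before treatment so they were in exponential growth. Test compound came from a 10 mM DMSO stock. Growth was measured by sulforhodamine B staining after 96 h of exposure. GI50 was derived by a previously published method and reported as mean ± SD of 3–5 independent experiments.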

[7] = system: LNCaP human prostate cancer cells; test: 96-hour SRB antiproliferative assay; assay type: cell-based; conditions: read-out: GI50 for growth inhibition (mean±SD)
Method in brief: as §2

[8] = system: PC3 human prostate cancer cells; test: 96-hour SRB antiproliferative assay; assay type: cell-based; conditions: read-out: GI50 for growth inhibition (mean±SD)
Method in brief: as §2

[9] = system: U87MG human glioblastoma cells; test: Immunoblotting of AKT biomarkers and cell cycle proteins; assay type: cell-based
Method in brief: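 U87MG cells were exposed for 1 h to increasing test-compound concentrations, or to one fixed concentration sampled at intervals up to 48 h. Controls were DMSO and LY294002 (30 µM, 1 h). Phospho and total AKT, GSK3β, PRAS40, FOXO1/3a, S6RP, cyclin D1, p21 and p27 were immunoblotted (10% Tris-glycine gels, PVDF, overnight 4 °C primaries, ECL). GAPDH served as loading control.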

[10] = system: PC3 and LNCaP prostate cancer cell lines, HCT116 colorectal cancer cells and MCF7 human breast cancer cells; assay type: cell-based; conditions: one hour exposure, 3 or 10 µM
Method in brief: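 PC3, LNCaP, HCT116 and MCF7 cells were exposed for 1 h to 3 or 10 µM test compound. Controls were DMSO and LY294002 (30 µM, 1 h). Lysates were run on 10% Tris-glycine gels, transferred to PVDF and blocked in 5% milk/Tris-NaCl-Tween. Primary antibodies were applied overnight at 4 °C, then HRP secondaries for 1 h, with ECL detection. GAPDH served as loading control.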

[11] = system: PTEN-null U87MG human glioblastoma cells; test: Flow cytometry cell cycle analysis; assay type: cell-based
[12] = Pharmacokinetics after single dose of 25 mg/kg; assay type: in vivo, mice
Method in brief: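 Mice bearing HCT116 xenografts received a single 25 mg/kg dose i.v., i.p. or p.o. Plasma and tumor were sampled over time, 3–5 mice per time point. Drug was extracted with methanol and quantified by LC-MS on a Synergi-Polar RP column (0.1% formic acid/methanol gradient, 0.6 ml/min, 12 min). Data are mean ± SE.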

[13] = system: U87MG human glioblastoma xenografts; test: Pharmacodynamic AKT biomarker immunoblotting in tumor xenografts; assay type: in vivo, mice; conditions: 50 mg/kg i.p. × 4 days
Method in brief: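 Mice bearing s.c. U87MG xenografts received 50 mg/kg i.p. daily for 4 days. Tumors were harvested 2 and 6 h after the last dose; protein was measured by Bradford and tumors were immunoblotted. Each phosphoprotein/total protein ratio was normalized to GAPDH and expressed relative to vehicle controls (=1.0). Data are mean ± SE of 3–5 determinations.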

[14] = system: PTEN-null U87MG human glioblastoma xenografts; test: Antitumor activity in human tumor xenograft; assay type: in vivo, mice; conditions: 25 mg/kg i.p. × 5 of 7 days
Method in brief: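 U87MG cells (2 × 10⁶) were injected s.c. into the right flank of 6–8-week-old female […] mice. Mice were randomized at ~100 mm³ mean tumor volume and given test compound i.p. or vehicle (10% DMSO, 5% Tween 20, 85% saline). Body weight and caliper tumor diameters were recorded three times weekly. Volume = 4/3π[(d1+d2)/4]³; tumors were excised and weighed at study end.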

[15] = system: HER2-positive, PIK3CA-mutant BT474 human breast cancer xenografts; test: Antitumor activity in human tumor xenograft; assay type: in vivo, mice; conditions: 40 mg/kg bid × 5 of 7 days
Method in brief: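 BT474 cells (5 × 10⁶) in medium mixed 1:1 with matrigel were implanted into mammary fat pads of female mice. Estradiol pellets (0.025 mg, 90-day release) had been placed s.c. 3 days earlier. Mice were randomized at ~100 mm³ mean tumor volume. Dosing was 40 mg/kg i.p. twice daily for 5 days versus vehicle (10% DMSO, 5% Tween 20, 85% saline). Tumors (calipers) and body weight were measured thrice weekly.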

Chain of CHK2 (O96017 whole entry): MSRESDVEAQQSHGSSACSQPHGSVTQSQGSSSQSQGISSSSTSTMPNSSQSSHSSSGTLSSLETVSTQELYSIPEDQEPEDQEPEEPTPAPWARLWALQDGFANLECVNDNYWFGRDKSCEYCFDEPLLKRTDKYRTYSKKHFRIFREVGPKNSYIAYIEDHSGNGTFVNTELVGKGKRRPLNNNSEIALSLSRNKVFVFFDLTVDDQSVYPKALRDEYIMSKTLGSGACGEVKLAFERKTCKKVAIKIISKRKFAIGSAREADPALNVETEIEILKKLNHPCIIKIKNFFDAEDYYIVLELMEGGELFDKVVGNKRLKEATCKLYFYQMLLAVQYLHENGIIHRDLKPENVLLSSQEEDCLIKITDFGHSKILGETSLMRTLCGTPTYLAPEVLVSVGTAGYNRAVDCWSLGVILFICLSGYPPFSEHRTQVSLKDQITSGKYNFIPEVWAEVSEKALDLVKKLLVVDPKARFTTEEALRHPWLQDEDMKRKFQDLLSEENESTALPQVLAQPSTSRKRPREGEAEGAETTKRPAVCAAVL
Chain of p70S6K (P23443 whole entry): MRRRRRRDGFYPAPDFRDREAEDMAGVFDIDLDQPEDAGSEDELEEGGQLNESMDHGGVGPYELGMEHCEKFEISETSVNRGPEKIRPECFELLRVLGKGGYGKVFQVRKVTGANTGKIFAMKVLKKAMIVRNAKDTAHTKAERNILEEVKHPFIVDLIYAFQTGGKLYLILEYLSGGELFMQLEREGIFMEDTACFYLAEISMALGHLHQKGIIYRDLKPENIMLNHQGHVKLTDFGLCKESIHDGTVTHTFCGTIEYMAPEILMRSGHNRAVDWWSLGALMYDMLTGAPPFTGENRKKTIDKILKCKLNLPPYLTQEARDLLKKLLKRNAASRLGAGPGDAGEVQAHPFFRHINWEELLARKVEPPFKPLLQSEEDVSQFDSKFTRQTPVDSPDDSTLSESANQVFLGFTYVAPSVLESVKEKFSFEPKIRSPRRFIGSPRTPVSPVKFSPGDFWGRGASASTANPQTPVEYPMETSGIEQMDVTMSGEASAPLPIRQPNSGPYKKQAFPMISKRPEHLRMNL
Chain of Rock-II (O75116 whole entry): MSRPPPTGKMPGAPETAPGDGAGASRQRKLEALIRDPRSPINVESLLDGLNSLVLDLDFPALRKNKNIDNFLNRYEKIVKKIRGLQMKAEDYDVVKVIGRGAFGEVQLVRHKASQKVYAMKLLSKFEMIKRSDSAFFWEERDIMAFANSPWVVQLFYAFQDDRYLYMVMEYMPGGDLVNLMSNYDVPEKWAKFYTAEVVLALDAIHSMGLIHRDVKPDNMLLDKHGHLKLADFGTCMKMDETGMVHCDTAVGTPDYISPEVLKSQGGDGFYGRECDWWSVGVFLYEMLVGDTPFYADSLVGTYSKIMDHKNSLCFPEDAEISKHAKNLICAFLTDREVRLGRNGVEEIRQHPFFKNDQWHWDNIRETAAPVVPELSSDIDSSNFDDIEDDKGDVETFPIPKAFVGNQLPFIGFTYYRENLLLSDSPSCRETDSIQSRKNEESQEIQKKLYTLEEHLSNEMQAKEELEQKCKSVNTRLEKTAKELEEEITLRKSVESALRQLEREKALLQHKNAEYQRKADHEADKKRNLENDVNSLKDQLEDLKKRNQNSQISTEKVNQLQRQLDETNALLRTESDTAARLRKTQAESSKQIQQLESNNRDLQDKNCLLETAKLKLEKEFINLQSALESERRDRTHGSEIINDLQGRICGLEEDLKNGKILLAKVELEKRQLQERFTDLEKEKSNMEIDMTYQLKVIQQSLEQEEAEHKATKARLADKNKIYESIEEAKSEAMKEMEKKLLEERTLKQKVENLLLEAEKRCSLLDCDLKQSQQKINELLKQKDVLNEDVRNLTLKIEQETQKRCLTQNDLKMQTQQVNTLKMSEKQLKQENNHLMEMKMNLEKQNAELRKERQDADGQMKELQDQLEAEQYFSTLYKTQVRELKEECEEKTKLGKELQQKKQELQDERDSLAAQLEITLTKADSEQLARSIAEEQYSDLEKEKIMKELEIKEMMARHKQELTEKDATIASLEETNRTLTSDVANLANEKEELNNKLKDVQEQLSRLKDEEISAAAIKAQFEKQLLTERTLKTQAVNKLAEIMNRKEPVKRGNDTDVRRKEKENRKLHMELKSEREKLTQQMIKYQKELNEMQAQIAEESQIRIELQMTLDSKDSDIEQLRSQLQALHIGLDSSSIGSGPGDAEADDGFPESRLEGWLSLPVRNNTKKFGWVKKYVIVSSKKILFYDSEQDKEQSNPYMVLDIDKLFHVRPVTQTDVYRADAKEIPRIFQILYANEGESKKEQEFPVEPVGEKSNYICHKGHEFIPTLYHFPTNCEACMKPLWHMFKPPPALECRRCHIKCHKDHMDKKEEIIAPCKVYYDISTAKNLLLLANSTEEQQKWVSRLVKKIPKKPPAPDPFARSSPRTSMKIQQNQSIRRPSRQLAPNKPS

remaining activity at 10 µM [1]: < 25% | remaining activity at 10 µM [2]: < 25% | remaining activity at 10 µM [3]: < 25% | remaining activity at 10 µM [4]: < 25% | cross-reactivity with 47 other kinases [5]: minimal cross-reactivity | GI50 [6]: 6300 nM | GI50 [7]: 350 nM | GI50 [8]: 1900 nM | peak tumor concentration ([12]; 25 mg/kg i.p., HCT116 human colon tumor xenograft): 8 µM | AUC0-∞ tumor ([12]; 25 mg/kg i.p., HCT116 tumor xenograft): 25.8 µMh | administered dose recovered unaltered in urine ([12]; 25 mg/kg i.p., after 24 hours (data not shown)): 0.23% | AUC0-∞ plasma ([12]; 25 mg/kg i.p., mice): 1.3 µMh | AUC0-∞ plasma ([12]; 25 mg/kg i.v., mice): 4.6 µMh | peak concentration in plasma ([12]; 25 mg/kg i.v., mice): 6.4 µM | peak plasma concentration ([12]; 25 mg/kg p.o., mice): 0.43 µM | weight loss [14]: no weight loss
Structure (SMILES): NC1(Cc2ccc(Cl)cc2)CCN(c2ncnc3[nH]ccc23)CC1 [CCT128930, 4-(4-chlorobenzyl)-1-(7H-pyrrolo[2,3-d]pyrimidin-4-yl)piperidin-4-amine]
cyclin D1 over time ([9]; 18.9 μM): decreased after 8 hours | pSer473 AKT over time ([9]; 18.9 μM (3× GI50), after 30 minutes, sustained for 48 hours): increase in phosphorylation | pThr32 FOXO3a phosphorylation ([9]; 18.9 μM, after one hour exposure): marked decrease | pSer235/236 S6RP signal over time ([9]; 18.9 μM, decrease at 30 minutes): complete loss after 2 hours | pSer240/244 S6RP signal over time ([9]; 18.9 μM, decreased from 4 hours): abolished after 8 hours | pSer9 GSK3β phosphorylation over time ([9]; 18.9 μM, from 30 minutes, sustained at least 24 hours, recovery at 48 hours): rapid and profound loss | pThr246 PRAS40 over time ([9]; 18.9 μM, from 30 minutes, sustained throughout 48 hours): marked loss in phosphorylation | CDK inhibitor p27 over time ([9]; 18.9 μM, from 2 hours): induction | exposure sufficient to markedly inhibit phosphorylation of GSK3β, S6RP, FOXO1 and PRAS40 ([9]; 1 hour): 5 to 10 µM | concentration decreasing cyclin D1 expression ([9]; 1 h treatment): ≥ 40 µM | concentration inhibiting direct substrates of AKT (Ser9 GSK3β, pThr246 PRAS40 and pT24 FOXO1/p32 FOXO3a) ([9]; 1 h treatment): ≥ 5 μM | concentration inhibiting downstream target pSer235/236 S6RP ([9]; 1 h treatment): ≥ 10 μM | effect on pSer240/244 S6RP ([9]; 1 h treatment, increasing concentrations): minimal effects | concentration up to which AKT phosphorylation at serine 473 is induced ([9]; 1 h treatment, decrease at higher concentrations): up to 20 μM | apoptosis as measured by PARP cleavage ([9]; after CCT128930 treatment (Supplementary Figure 2)): increase | pSer473 AKT [10]: induction | pSer9 GSK3β ([10]; all four cell lines): Decreased phosphorylation | pSer240/244 S6RP ([10]; all four cell lines): decreased | G2/M cells ([11]; 1 × GI50, 24 hours, DMSO control 16.7%): 18.9% | S phase cells ([11]; 1 × GI50, 24 hours, DMSO control 32.3%): 13.2% | G0/G1 phase cells ([11]; 1 × GI50, 24 hours, DMSO control 46.4%): 63.2% | G2/M phase cells ([11]; 3 × GI50 (18.9µM), 24 hours, DMSO control 17.8%): 30.5% | S phase cells ([11]; 3 × GI50 (18.9µM), 24 hours, DMSO control 36.6%): 2.0% | G0/G1 phase cells ([11]; 3 × GI50 (18.9µM), 24 hours, DMSO control 43.6%): 64.8% | phosphorylation of Ser9 GSK3β ([13]; 2 and 6 hours (P<0.001 and P<0.01)): significant decreases | phosphorylation of Ser235/236 S6RP ([13]; 2 and 6 hours (P<0.05 and P<0.01)): significant decreases | phosphorylation of Thr246 PRAS40 ([13]; 2 and 6 hours (P<0.05 and P<0.05)): significant decreases | Ser473 phosphorylation on AKT ([13]; 2 and 6 hours after last dose (P<0.001 and P<0.01)): significant increase | antitumor effect [15]: complete growth arrest | body weight nadir, % of the initial body weight ([15]; day 15 of treatment): 94.8%
